An excerpt weighted towards active compounds, which were near 2.4% of everything screened.
NadD block: inhibitors of S. aureus NadD, primary screen, biochemical, colorimetric, uHTS; Nicotinate-nucleotide adenylyltransferase NadD (Staphylococcus aureus N315); purified NadD enzyme, colorimetric absorbance read-out; inhibition, % at 20 µM; actives 0.78% (n = 360,000); in the data active = inhibition above about 26%
STEP block: STEP phosphatase inhibitors, primary screen, biochemical, fluorescence intensity, uHTS; inhibition, % at 20 µM; actives 0.25% (n = 360,000); recombinant STEP, OMFP fluorogenic substrate; Tyrosine-protein phosphatase non-receptor type 5 (Homo sapiens), P54829;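 active = inhibition at 20 µM, scaled per plate between control wells, above about 37%, limit read from the data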;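 also: 0% = DMSO with enzyme and substrate and 100% = substrate only without enzyme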
Target sequence (P54829 whole entry, looked up): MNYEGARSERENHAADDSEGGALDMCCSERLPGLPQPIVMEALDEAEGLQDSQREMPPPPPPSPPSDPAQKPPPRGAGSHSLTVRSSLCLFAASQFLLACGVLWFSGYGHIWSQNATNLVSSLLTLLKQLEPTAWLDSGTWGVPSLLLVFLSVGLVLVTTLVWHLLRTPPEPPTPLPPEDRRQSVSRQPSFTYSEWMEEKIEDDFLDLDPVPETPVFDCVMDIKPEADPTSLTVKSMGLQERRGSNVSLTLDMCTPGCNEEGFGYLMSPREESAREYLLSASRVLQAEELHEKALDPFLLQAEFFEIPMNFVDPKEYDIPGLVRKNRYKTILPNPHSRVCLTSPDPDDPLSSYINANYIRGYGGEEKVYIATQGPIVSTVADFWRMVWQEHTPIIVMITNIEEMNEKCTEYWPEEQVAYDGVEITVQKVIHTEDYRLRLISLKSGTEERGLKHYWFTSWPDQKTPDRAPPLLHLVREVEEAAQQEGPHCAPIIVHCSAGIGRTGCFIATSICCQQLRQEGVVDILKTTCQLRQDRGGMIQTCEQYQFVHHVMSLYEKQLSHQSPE
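System: STEP phosphatase, cell-free reaction; Buffer or medium: Bis-Tris pH 6.0 buffer with DTT, detergent; Incubation: 20 min at room temperature, dark; Measured by: fluorescence, 480/540 nm.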
LMPTP inh: LMPTP phosphatase inhibitors, primary screen, biochemical, fluorescence intensity, uHTS | Low molecular weight phosphotyrosine protein phosphatase (Homo sapiens), P24666 | recombinant LMPTP-A, OMFP fluorogenic substrate | inhibition, % at 20 µM | actives 0.22% (n = 360,000);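 active = compounds that cut the enzyme signal by at least half of the control window in the single-dose screen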;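 also: plate controls were DMSO wells with enzyme plus substrate for no effect and substrate without enzyme for full effect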
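Buffer or medium: Bis-Tris pH 6.0, DTT, detergent; Assay system: LMPTP-A enzyme; Quantity: 0.625 nM enzyme; Detection: endpoint fluorescence intensity; Times: 50 min dark incubation at room temperature; Controls: substrate-only low control, DMSO enzyme-plus-substrate high control; Doses: single 20 µM dose; Read-out: percent inhibition versus substrate-only and uninhibited controls; Reagent: 400 µM OMFP.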
Scp-1 inhibitor: Scp-1 phosphatase inhibitors, primary screen, biochemical, colorimetric, uHTS. AID 493091, 2011. actives 0.88% (n = 340,000). inhibition, % at 20 µM. Recombinant Scp1, phosphopeptide, malachite green phosphate absorbance. Carboxy-terminal domain RNA polymerase II polypeptide A small phosphatase 1 (Homo …;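 active = inhibition above about 50% at 20 µM, limit read from the data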;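 also: plate controls were DMSO wells with enzyme for no effect and wells lacking enzyme for full effect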
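Test system: SCP-1 phosphatase catalytic domain, residues 76-261; measured by: colorimetric phosphate reagent with accelerator and stabiliser, absorbance at 630 nm; timing: enzyme reaction 45 min at room temperature, colour 5 min, stabilisation 30 min; also added: Phosphorylated 17-residue peptide substrate; compound dosing: one concentration, 20 µM, with 1.0% DMSO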
DNMT1 block: human DNMT1 methyltransferase inhibitors, primary screen, biochemical, molecular beacon, fluorescence, HinP1I cleavage, uHTS | DNA (cytosine-5)-methyltransferase 1 (Homo sapiens), P26358 | inhibition (reported as % activation of signal), % at 10 µM | actives 0.83% (n = 360,000) | AID 588458, 2011; in the data active = inhibition above about 50%
SUMO1-SIM PPI: modulators of SUMO1 protein-protein interactions, primary screen, biochemical, uHTS | Small ubiquitin-related modifier 1 (Homo sapiens), P63165 | actives 0.33% (n = 360,000) | SUMO1 binding to a labelled peptide, TR-FRET, 1 h | inhibition, % at 20 µM; in the data active = inhibition above about 37%
Scp-1 conf: Scp-1 phosphatase inhibitors, retest, confirmation, biochemical, colorimetric, single concentration; recombinant SCP-1 catalytic domain, phosphate release, malachite green absorbance; inhibition, % at 20 µM; AID 540281, 2011; shares compounds with Scp-1 inhibitor; actives 61% (n = 2,500);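 also: plate controls were DMSO with enzyme for no effect and buffer wells lacking enzyme for full effect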
Scp-1 MG ctr: colorimetric readout interference by compounds, confirmation, artefact control for Scp-1 inhibitor project, biochemical, single concentration | 2,500 tested, under 10 active | apparent inhibition (interference), % at 20 µM | Colorimetric interference counterscreen, malachite green absorbance 630 nm | shares compounds with Scp-1 inhibitor;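 also: compounds added after enzyme reaction finished so only phosphate colour detection is probed; plate controls were DMSO wells with completed Scp-1 reaction for no effect and substrate wells lacking enzyme for full effect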
Scp-1 Tm shift: Scp-1 binding by thermal shift, confirmation, orthogonal assay for Scp-1 inhibitor project, biophysical, differential scanning fluorimetry. shares compounds with Scp-1 inhibitor. Recombinant SCP1, Sypro Orange thermal shift Tm. thermal shift relative to vanadate control, % at 40 µM. actives 25% (n = 1,500). AID 540329, 2011;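 active = substances whose mean melting-temperature shift, as a percentage of the reference inhibitor's shift, reaches about 5.3%, limit read from the data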;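 also: 0% = Tm of DMSO wells and 100% = Tm with sodium orthovanadate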
Starred values were filed as active, the others as inactive; x = not tested or not shown.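 The calls were made as follows, unless noted: active = inhibition of at least 30% at 20 µM; inactive = the rest.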

SMILES	NadD block	STEP block	LMPTP inh	Scp-1 inhibitor	DNMT1 block	SUMO1-SIM PPI	Scp-1 conf	Scp-1 MG ctr	Scp-1 Tm shift
CC(/C=C/c1ccco1)=N\NC(=O)c1cccnc1	6	-2	0	55*	-6	-6	33*	-11	-16
COc1ccc2nc3cccc(OC)c3nc2c1	5	1	3	-1	35	22	x	x	x
Cn1nc(-c2ccc(C(=O)Nc3ccc(F)cc3)cc2)c2ccccc2c1=O	-1	12	3	60*	-1	4	42*	-16	-11
O=C(O)CCNc1nc(-c2ccccc2)nc2ccccc12	2	-3	21	-10	3	9	x	x	x
O=C(CSc1nc(-c2ccc(F)cc2)cs1)NC(=O)NCc1ccco1	-1	6	7	74*	40	2	39*	-12	-12
CC(=O)c1ccccc1NC(=O)COC(=O)c1ccccc1NC(=O)c1ccccc1	-9	-2	1	-7	0	2	x	x	x
CCOC(=O)c1cccc(NC(=O)Cn2cc3c(n2)CCC(C)C3)c1 (centres undefined)	-2	3	0	68*	1	6	-1	-10	x
CCN(CC)S(=O)(=O)c1ccc(OC)c(NC(=O)Cc2cccs2)c1	3	2	32	87*	45	4	74*	-11	6.3*
CN(CCCNC(=O)c1cccc(N2CCCC2=O)c1)c1ccccc1	-3	2	9	-15	-6	0	x	x	x
CC1CCCCN1S(=O)(=O)c1ccc(C(=O)N2CCOCC2)cc1 (centres undefined)	-3	0	-2	-3	1	1	x	x	x
COc1cc(/C=N/NC(=O)c2nnn(-c3nonc3N)c2C(C)C)ccc1OCc1ccccc1	17	2	6	-7	-15	-3	x	x	x
CCCOc1ccc(C(=O)OCC(=O)c2c(N)n(C)c(=O)n(C)c2=O)cc1OCC	0	-6	2	3	4	11	x	x	x
COc1ccc(CN2C(=O)Cc3c2nc(N)c2c(N)nc(N4CCOCC4)c(C#N)c32)cc1	26	4	6	-2	-23	15	x	x	x
CCOC(=O)c1cc(S(=O)(=O)NCc2ccco2)cn1C	-5	-1	0	11	0	-1	x	x	x
O=C(OCc1cc(=O)n2ccsc2n1)c1ccccc1O	-2	-4	2	53*	30	7	8	-5	x
COc1ccc(S(=O)(=O)Nc2ccc3c(c2)C(=O)N([C@H](C)CO)C[C@H](C)[C@@H](CN(C)S(=O)(=O)c2ccc(OC)cc2)O3)cc1	-4	1	-1	66*	-8	2	14	2	x
CC(C)Oc1ccc(CNS(=O)(=O)c2csc(C(N)=O)c2)cc1	-4	3	-1	2	1	9	-10	-13	x

Bioassay records (PubChem BioAssay)
